PubChem BioAssay AID822 (SRMLSC, 2007)
Activity calls are given as the source filed them.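 How the source made its calls: active means half-maximal effective dose for blocking growth of human endothelial cells at most 100 µM; inactive means the rest.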

System: HUVEC proliferation, viability ATP luminescence
Experiment: growth suppression of umbilical vein endothelial cells – cell-based, HUVEC, ATP luminescence, dose response (AID 822);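 further: cells exposed to compound for 72 h before the ATP read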
How it was run: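 Assay system: HUVEC primary endothelial cells, low passage (≤12) | Doses: 0.039–20 µM, 0.2% DMSO | Incubation: 72 h compound exposure at 37 °C | Detection: CellTiter-Glo ATP luminescence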

Structure (SMILES)	EC50
O=C(/C=C/c1ccc(Cl)cc1)c1cccnc1	17.2 µM
COc1ccc(C2Oc3ccccc3C3=C2C(c2cccs2)n2ncnc2N3)cc1 (centres undefined)	16.3 µM
O=C1C2=C(NC(=S)NC2c2ccc(Cl)cc2)NC(c2ccc(Cl)cc2)N1c1ccc(Cl)cc1 (centres undefined)	5.96 µM
CCN(CC)CCn1c2ccccc2c2cnc(N)c(C#N)c21	15.2 µM
Cc1ccc2c(C)ccc(O)c2n1	7.33 µM
CCOC(=O)N1CCC(c2cc(=O)n3[nH]c(C)c(-c4ccc(F)cc4)c3n2)CC1	6.46 µM
CSc1nc2c(cnn2-c2ccc(C)c(C)c2)c(=O)[nH]1	17.8 µM
CCOC(=O)C(C(C)=O)c1c(Br)c(O)c(O)c2c(C(=O)c3ccc(C)cc3)coc12 (centres undefined)	7.17 µM
CC(Nc1nc(N2CCN(S(C)(=O)=O)CC2)nc2ccccc12)c1ccccc1 (centres undefined)	9.04 µM
Fc1ccc2c(Cl)c(-c3nnc(-c4cccs4)o3)sc2c1	8.06 µM
Cc1ccc(-n2c(SCC(=O)Nc3ccc4c(c3)OCO4)nnc2-c2cccs2)cc1	8.21 µM
CCCCCn1c(CN2CCN(c3cc(Cl)ccc3C)CC2)nc2c1c(=O)[nH]c(=O)n2C	3.21 µM
COc1ccc(-n2c(SCC(=O)Nc3sc4c(c3C#N)CCCC4)nnc2-c2ccc(O)cc2)cc1	4.32 µM
CCOC(=O)C1=C(Cc2ccc(F)cc2)C(=O)c2ccccc2C1=O	13.6 µM
Cc1ccc2c(c1)[nH]c1c(N3CCN(Cc4ccccc4)CC3)ncnc12	7.57 µM
Cc1cc2c(cc1C)CSC(c1c(O)ccc3ccccc13)SC2	5.81 µM
CC1=NOC(=O)/C1=C/c1ccc(-c2ccc(Cl)cc2)o1	4.06 µM
COC(=O)c1sccc1NC(=O)c1ccc2c(c1)OCO2	20.4 µM
Cc1ccccc1NC(=O)CSC(N)=O	19 µM
COc1cccc(-c2cc(C(=O)Nc3cc(C)n(Cc4ccc(Cl)cc4)n3)no2)c1	12.3 µM
N#Cc1nc(COc2ccc(-c3ccccc3)cc2)oc1NCCCN1CCOCC1	10.6 µM
COc1ccccc1N1CCN(CC(=O)c2c(C)[nH]c3cc(C)ccc23)CC1	10.2 µM
O=C(NCCC1=CCCCC1)C1CCN(Cc2cnn(-c3ccccc3)c2-n2cccc2)CC1	15.1 µM
COc1ccc(CN=C(C)c2c(C(F)(F)F)[nH]n(-c3nc4ccccc4s3)c2=O)cc1	5.87 µM
CC1=C(C(=O)OC2CCCCCCC2)C(c2cc3c(cc2Br)OCO3)CC(=O)N1 (centres undefined)	6.99 µM
Oc1ccccc1-c1nnc(SCCN2CCOCC2)n1Cc1ccccc1	13.6 µM
Nc1c(C(=O)NCc2ccccc2)nnn1Cc1cccc(Cl)c1	13.9 µM

Structure (SMILES)	EC50
OC(C#Cc1ccccn1)c1cccs1 (centres undefined)	4.29 µM
CCn1c2c(c3cc(Br)ccc31)CCC/C2=N\O	15.2 µM
CN1CCN(c2nc3ccccc3nc2C(C#N)C(=O)OC2CCCCC2)CC1 (centres undefined)	3.87 µM
COc1ccc(-c2cn3c(C)c(C(=O)Nc4cccc(NC(C)=O)c4)sc3n2)cc1	12.1 µM
CCOC(=O)c1cnc(-n2nc(C)cc2C)nc1NCCc1ccccc1	12.7 µM
COc1ccccc1N1C(=O)N(C(C)=O)C2C1Nc1ccccc1N2C (centres undefined)	6.17 µM
O=c1cc(-c2ccccc2)[nH]n1-c1nc2ccccc2[nH]1	6.25 µM
CC1CC(C)CN(S(=O)(=O)c2ccc(C(=O)Nc3nnc(-c4cccs4)o3)cc2)C1 (centres undefined)	3.04 µM
Cc1cc(N2CCCCC2)nc2ccc(NC(=O)c3ccc(Br)o3)cc12	17.2 µM
CC(C)C1Cc2c(sc3[nH]c(=S)n(Cc4ccccc4)c(=O)c23)CO1 (centres undefined)	3.05 µM
c1ccc(-c2nc3nonc3nc2-c2ccccc2)cc1	3.46 µM
Oc1c(CN2CCN(c3ccccn3)CC2)cc(Cl)c2cccnc12	7.42 µM
COC(=O)C1=C(C)N=c2s/c(=C3\C(=O)Nc4ccccc43)c(=O)n2C1c1ccccc1 (centres undefined)	6.31 µM
COc1ccc(-c2nnc(Nc3nc4c(OC)cccc4s3)o2)cc1	4.41 µM
CC(C)(C)c1nn(-c2ccccc2)c2[nH]c(=O)c(CNCc3ccc4c(c3)OCO4)cc12	8.15 µM
Cc1cc(=O)[nH]c2ccc(Cl)cc12	> 10 µM (inactive)
CC(Nc1nc(N2CCCC2)nc2ccccc12)c1ccccc1 (centres undefined)	5.19 µM
COC(=O)c1c(C)n(-c2ccc(OC)cc2)c2ccc(O)cc12	8.97 µM
Cc1cccc(-c2nc(CN3CCCC(C(=O)NC4CCCCCC4)C3)c(C)o2)c1 (centres undefined)	10.8 µM
COc1ccc(-c2nnc(NC(=O)c3ccc(S(=O)(=O)N4CCCc5ccccc54)cc3)o2)cc1	2.96 µM
Cn1c(=O)n(C)c2cc(C(=O)Nc3ccc4c(c3)OCO4)ccc21	11.6 µM
Oc1ccc(Cl)cc1-c1cc(-c2ccco2)[nH]n1	13.7 µM
CCn1cc(C(=O)NCc2ccc3c(c2)OCO3)c(=O)c2cc(F)c(N3CCN(C(=O)c4ccco4)CC3)cc21	10.4 µM
CC[n+]1cc(-c2ccccc2)nc(N2CCOCC2)n1	9.86 µM
Brc1ccc(-c2csc(NNC3=NCCCCC3)n2)cc1	> 10 µM (inactive)
CC1=CC(C)(C)N2C(=O)C3(C(C#N)=C(N)Oc4cc(O)ccc43)c3c(C)c(C)cc1c32 (centres undefined)	6.14 µM
O=C(Nc1nnc(-c2ccc3c(c2)OCCO3)o1)c1ccc(Cc2ccccc2)cc1	4.76 µM
